# Assay results taken from ChEMBL document CHEMBL1147097, “Trioxaquines are new antimalarial agents active on all erythrocytic forms, including gametocytes” (Antimicrob Agents Chemother, 2007).
# Calls of active or inactive are those of the source.
# How the values were obtained:
# [1] = Ratio of IC50 for HCT cells to IC50 for Plasmodium falciparum; format: functional
# [2] = tested on: Plasmodium vinckei petteri; assay: Antimalarial activity against Plasmodium vinckei petteri infected mice (Mus musculus) at 5 mg/kg/day, peroral administered 4 days after infection for 4 days; format: functional, organism-based
# How it was run: (§1)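 Established-infection test: mice infected with 10^6 P. vinckei petteri on day 0 and left untreated until day 4. Then dosed p.o. by gavage once daily in DMSO for 4 days (days 4–7). Thin blood smears taken daily before and after treatment, with follow-up for recrudescence to 60 days.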
# [3] = tested on: Plasmodium falciparum; assay: Antimalarial activity against chloroquine-sensitive Plasmodium falciparum F32; format: functional, organism-based
# How it was run: (§2)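 Asexual P. falciparum grown in culture at 37°C under 5% CO2 and exposed to drug dilutions for 48 h. Growth inhibition measured by radioactive micromethod. IC50 read graphically from concentration vs % growth inhibition; mean of at least three independent experiments.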
# [4] = tested on: Plasmodium falciparum; assay: Antimalarial activity against chloroquine-resistant Plasmodium falciparum FcB1; format: functional, organism-based; how it was run: as §2
# [5] = tested on: Plasmodium falciparum; assay: Antimalarial activity against chloroquine-resistant Plasmodium falciparum FcM29; format: functional, organism-based; how it was run: as §2
# [6] = Cytotoxicity against human HCT cells assessed as [3H]thymidine incorporation; format: cell-based
# How it was run: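 HCT human colorectal tumour cells grown with 10% fetal calf serum and harvested with 0.05% trypsin-EDTA. Plated at 15 × 10^3 cells/well with drug dilutions.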
# [7] = tested on: Plasmodium vinckei petteri; assay: Antimalarial activity against Plasmodium vinckei petteri infected intraperitoneally dosed Swiss Albino mice (Mus musculus); format: functional; details: for ED50 / ED90: Plasmodium vinckei, ip; for ED50: read-out: ED50; for ED90: read-out: ED90
# How it was run: (§3)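 Four-day suppressive test: groups of five female Swiss albino mice infected i.p. on day 0 with 2 × 10^7 parasitized red cells, then dosed once daily for 4 days (i.p., p.o. or s.c.; DMSO vehicle, chloroquine in 0.9% NaCl). Parasitemia read on day 4 vs untreated controls; ED50/ED90 as % growth inhibition; CD50/CD90 = cure (no parasites at 60 days).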
# [8] = tested on: Plasmodium vinckei petteri; assay: Antimalarial activity against Plasmodium vinckei petteri infected orally dosed Swiss Albino mice (Mus musculus); format: functional; details: for ED50 / ED90: Plasmodium vinckei, po; how it was run: as §3
# [9] = tested on: Plasmodium vinckei petteri; assay: Antimalarial activity against Plasmodium vinckei petteri infected subcutaneously dosed Swiss Albino mice (Mus musculus); format: functional; details: for ED50 / ED90: Plasmodium vinckei, sc; how it was run: as §3
# [10] = tested on: Plasmodium yoelii nigeriensis; assay: Antimalarial activity against Plasmodium yoelii nigeriensis infected mice (Mus musculus) by oral dose; format: functional
# How it was run: (§4)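 Four-day suppressive test with P. yoelii nigeriensis: infected mice given drug once daily for four consecutive days p.o. or s.c. (DMSO vehicle, chloroquine in 0.9% NaCl). Parasitemia compared with untreated controls. Cure was defined as no parasites detected after 60 days, with CD50 taken as the dose curing 50% of mice.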
# [11] = tested on: Plasmodium yoelii nigeriensis; assay: Antimalarial activity against Plasmodium yoelii nigeriensis infected subcutaneously dosed mice (Mus musculus); format: functional; how it was run: as §4
# [12] = tested on: Plasmodium falciparum; assay: Growth inhibition after 6 hrs in chloroquine-resistant Plasmodium falciparum FcB1; format: functional, organism-based; details: FcB1, 6 h
# How it was run: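 Plasmion-synchronized FcB1 parasites plated at ring stage and exposed to drug during successive 6-h windows of the erythrocytic cycle (one plate per period). Artemisinin tested at 7, 14, 28 nM; chloroquine at 120, 163, 232 nM; trioxaquine at 11.5, 23, 46 nM. Dilutions prepared daily.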
# [13] = tested on: Plasmodium falciparum; assay: Antimalarial activity against chloroquine-resistant Plasmodium falciparum W2 gametocytes (stage 2 & 3); format: functional, organism-based
# How it was run: (§5)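 W2 gametocyte cultures treated with 50 mM N-acetyl-D-glucosamine for 3 or 5 days to remove asexual forms. Young (7-day) or old (13-day) cultures exposed to drug dilutions for 48 h. Giemsa thin films made and gametocytes counted per 6,000–10,000 erythrocytes. Mean of three independent experiments.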
# [14] = tested on: Plasmodium falciparum; assay: Antimalarial activity against chloroquine-resistant Plasmodium falciparum W2 gametocytes (stage 4 & 5); format: functional, organism-based; how it was run: as §5
# [15] = tested on: Plasmodium falciparum; assay: Antimalarial activity against chloroquine-resistant Plasmodium falciparum W2 asexual […]; format: functional, organism-based
# [16] = tested on: Mus musculus; assay: Toxicity against Swiss mouse at 100 mg/kg, po after 4 days; format: organism-based; parameters: dose 100 mg/kg, route oral; details: in vivo, 96 h
# How it was run: (§6)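 Healthy Swiss mice given 100, 200 or 400 mg/kg/day p.o. by gavage for four consecutive days; two to four mice per dose, two experiments. One mouse killed per dose on days 5, 30 and 60. Organs examined against NaCl- or DMSO-treated controls, with H&E sections of stomach.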
# [17] = tested on: Mus musculus; assay: Toxicity against Swiss mouse at 200 mg/kg, po after 4 days; format: organism-based; parameters: dose 200 mg/kg, route oral; details: in vivo, 96 h; how it was run: as §6
# [18] = tested on: Mus musculus; assay: Toxicity against Swiss mouse at 400 mg/kg, po after 4 days; format: organism-based; parameters: dose 400 mg/kg, route oral; details: in vivo, 96 h; how it was run: as §6
# [19] = tested on: Plasmodium vinckei petteri; assay: Antimalarial activity against Plasmodium vinckei petteri infected mice (Mus musculus) at 13 mg/kg/day, peroral administered 4 days after infection for 4 days; format: functional, organism-based; how it was run: as §1
# [20] = Ratio of LD50 for Swiss mice (Mus musculus) to ED50 for Plasmodium vinckei petteri infected mice (Mus musculus); format: functional
# How it was run: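 Therapeutic index: LD50 (healthy Swiss mice, observed 60 days) divided by ED50 from the 4-day P. vinckei petteri suppressive test.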
# [21] = tested on: Mus musculus; assay: Mortality rate in Plasmodium vinckei petteri infected mice (Mus musculus) at 50 mg/kg, subcutaneously; format: functional, organism-based; parameters: dose 50 mg/kg
# How it was run: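 Subacute toxicity: P. vinckei petteri-infected mice dosed on four consecutive days (day 0–3) at 10, 25 or 50 mg/kg/day p.o., i.p. or s.c. Five mice per dose and route.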
Structure (SMILES),ED50 [7],ED90 [7],CD50 [8],CD90 [8],ED50 [8],ED90 [8],CD50 [9],CD90 [9],ED50 [9],ED90 [9],IC50 [13],IC50 [14],IC50 [15],further results
C[C@@H]1CC[C@H]2[C@@H](C)C(=O)O[C@@H]3O[C@@]4(C)CC[C@@H]1[C@]32OO4 [ARTEMISININ],4 mg/kg/day,> 5 mg/kg/day,>25 mg/kg/day,>25 mg/kg/day,17 mg/kg/day,30 mg/kg/day,>10 mg/kg/day,>10 mg/kg/day,3.2 mg/kg/day,8 mg/kg/day,,,,"Ratio IC50 [1]: 4370; Activity [2]: Active; IC50 ([3]; Plasmodium falciparum, F32): 6 nM; IC50 ([4]; Plasmodium falciparum, FcB1): 5 nM; IC50 ([5]; Plasmodium falciparum, FcM29): 8 nM; IC50 [6]: > 35000 nM; CD50 [10]: 75 mg/kg/day; CD90 [10]: >100 mg/kg/day; ED50 ([10]; Plasmodium yoelii, po): 16 mg/kg/day; ED90 ([10]; Plasmodium yoelii, po): 27 mg/kg/day; CD50 [11]: 7 mg/kg/day; CD90 [11]: 23 mg/kg/day; ED50 ([11]; Plasmodium yoelii, sc): 5 mg/kg/day; ED90 ([11]; Plasmodium yoelii, sc): 23 mg/kg/day; IC50 [12]: 15 nM"
COc1cc(NC(C)CCCNC2CCC3(CC2)OO[C@@]2(C)CCC(C(C)C)=C[C@H]2O3)c2ncccc2c1 (stereo partly specified),,,,,,,,,,,57 nM,46 nM,43 nM,
CO[C@H]1O[C@@H]2O[C@@]3(C)CC[C@H]4[C@H](C)CC[C@@H]([C@H]1C)[C@@]24OO3,0.3 mg/kg/day,0.7 mg/kg/day,,,,,,,,,,,,
O=C1C(O)=C([C@H]2CC[C@H](c3ccc(Cl)cc3)CC2)C(=O)c2ccccc21 [ATOVAQUONE],,,,,,,,,,,24000 nM,50400 nM,4.6 nM,
C[C@H]1[C@H](OC(=O)CCC(=O)O)O[C@@H]2O[C@@]3(C)CC[C@H]4[C@H](C)CC[C@@H]1[C@@]24OO3 [ARTESUNATE],,,19 mg/kg/day,28 mg/kg/day,2.5 mg/kg/day,8 mg/kg/day,2.5 mg/kg/day,7.5 mg/kg/day,0.3 mg/kg/day,0.8 mg/kg/day,72 nM,108 nM,6 nM,"IC50 ([5]; Plasmodium falciparum, FcM29): 1.6 nM"
CC(C)C1=C[C@H]2OC3(CCC(NCCNc4ccnc5cc(Cl)ccc45)CC3)OO[C@@]2(C)CC1 (stereo in doubt; form 7) [TRIOXAQUINE 3],,,,,,,,,,,,,,IC50 [3]: 7 nM; IC50 [4]: 7 nM; IC50 [5]: 7 nM
CC(C)C1=C[C@H]2OC3(CCC(NCCNc4ccnc5cc(Cl)ccc45)CC3)OO[C@@]2(C)CC1 (stereo in doubt; form 2),,,,,,,,,,,,,,IC50 [4]: 48 nM; IC50 [5]: 32 nM
COc1cc(NC(C)CCCN)c2ncccc2c1 (stereo unspecified) [PRIMAQUINE],,,,,,,,,,,4580 nM,1540 nM,1320 nM,
CC(C)C1=C[C@H]2OC3(CCC(NCCNc4ccnc5cc(Cl)ccc45)CC3)OO[C@@]2(C)CC1 (stereo partly specified) [listing 1 of 2 here],0.7 mg/kg/day,8 mg/kg/day,12 mg/kg/day,24 mg/kg/day,4 mg/kg/day,9 mg/kg/day,5 mg/kg/day,8 mg/kg/day,1.5 mg/kg/day,9 mg/kg/day,,,,CD50 [7]: 5 mg/kg/day; CD90 [7]: 8 mg/kg/day; Activity [16]: Non-toxic; Activity [17]: Non-toxic; Activity [18]: Non-toxic
CC(C)C1=C[C@H]2OC3(CCC(NCCNc4ccnc5cc(Cl)ccc45)CC3)OO[C@@]2(C)CC1 (stereo partly specified) [listing 2 of 2 here],,,,,,,,,,,,,,Activity [19]: Active; Ratio LD50/ED50 [20]: 100; Activity [21]: inactive
